Experimental data published in ChEMBL document CHEMBL1124885, “Resolution, absolute stereochemistry, and enantioselectivity of 2-methyl-4-phenyl-1,2,3,4-tetrahydroisoquinolin-4-ol” (1990).

Legend:
Rattus norvegicus [1] = species on record: Rattus norvegicus; assay: Tested for potentiating activity on the responses of rat anococcygeus muscle to norepinephrine (NE)at a concentration of 10 E -7 M; format: functional, Muscle tissue
Method in brief: (§1)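 Isolated rat anococcygeus muscle. Concentration-response curves to norepinephrine (NE) were run with and without the test compound, and potentiation was judged from the shift at low NE concentrations. pD2 is the negative log of the molar NE concentration giving 50% of maximal response. Activity ratio is the antilog of the pD2 difference with versus without compound, with no compound set at 1.0. n is the number of experiments.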

Rattus norvegicus [2] = species on record: Rattus norvegicus; assay: Tested for potentiating activity on the responses of rat anococcygeus muscle to norepinephrine (NE)at a concentration of 3 x 10 E -7 M; format: functional, Muscle tissue; method in brief: as §1
Rattus norvegicus [3] = species on record: Rattus norvegicus; assay: Tested for potentiating activity on the responses of rat anococcygeus muscle to norepinephrine (NE)at a concentration of 10 E -6 M; format: functional, Muscle tissue; method in brief: as §1
[4] = Activity ratio, difference between the pD2 values for NE obtained in the absence and presence at 3 x 10 E -7 M; format: functional; method in brief: as §1
[5] = Activity ratio, difference between the pD2 values for NE obtained in the absence and presence at 10 E -7 M; format: functional; method in brief: as §1
[6] = Activity ratio, difference between the pD2 values for NE obtained in the absence and presence at 10 E -6 M; format: functional; method in brief: as §1
Rattus norvegicus [7] = species on record: Rattus norvegicus; assay: Tested for potentiating activity on the responses of rat anococcygeus muscle to norepinephrine (NE)at a concentration of 0 (absence of potentiating compound); format: functional, Muscle tissue; method in brief: as §1
Rattus norvegicus [8] = species on record: Rattus norvegicus; assay: Tested for potentiating activity on the responses of rat anococcygeus muscle to norepinephrine (NE)at a concentration of 3 x 10 E -6 M; format: functional, Muscle tissue; method in brief: as §1
[9] = Activity ratio, difference between the pD2 values for NE obtained in the absence and presence at 0 (absence of potentiating compound); format: functional; method in brief: as §1
[10] = Activity ratio, difference between the pD2 values for NE obtained in the absence and presence at 3 x 10 E -6 M; format: functional; method in brief: as §1
Rattus norvegicus [11] = species on record: Rattus norvegicus; assay: Tested for potentiating activity on the responses of rat anococcygeus muscle to norepinephrine (NE)at a concentration of 10e-6 M; format: functional, Muscle tissue; method in brief: as §1
[12] = Activity ratio, difference between the pD2 values for NE obtained in the absence and presence at 3 x 10e-7 M; format: functional; method in brief: as §1
[13] = Activity ratio, difference between the pD2 values for NE obtained in the absence and presence at 10e-6 M; format: functional; method in brief: as §1
[14] = Activity ratio, difference between the pD2 values for NE obtained in the absence and presence at 10e-7 M; format: functional; method in brief: as §1
Rattus norvegicus [15] = species on record: Rattus norvegicus; assay: Tested for potentiating activity on the responses of rat anococcygeus muscle to norepinephrine (NE)at a concentration of 10e-7 M; format: functional, Muscle tissue; method in brief: as §1
Rattus norvegicus [16] = species on record: Rattus norvegicus; assay: Tested for potentiating activity on the responses of rat anococcygeus muscle to norepinephrine (NE)at a concentration of 3 x 10e -7 M; format: functional, Muscle tissue; method in brief: as §1
Rattus norvegicus [17] = species on record: Rattus norvegicus; assay: Tested for potentiating activity on the responses of rat anococcygeus muscle to norepinephrine (NE)at a concentration of 3 x 10e-6 M; format: functional, Muscle tissue; method in brief: as §1

SMILES | pD2 (Rattus norvegicus [1]) | pD2 (Rattus norvegicus [2]) | pD2 (Rattus norvegicus [3]) | Ratio [4] | Ratio [5] | Ratio [6] | pD2 (Rattus norvegicus [7]) | pD2 (Rattus norvegicus [8]) | Ratio [9] | Ratio [10] | pD2 (Rattus norvegicus [11]) | Ratio [12] | Ratio [13] | Ratio [14] | pD2 (Rattus norvegicus [15]) | pD2 (Rattus norvegicus [16]) | pD2 (Rattus norvegicus [17])
CN1Cc2ccccc2[C@](O)(c2ccccc2)C1 | 6.6 | 7.01 | 7.28 | 6 | 2.3 | 11.2 | 6.23 | 7.56 | 1 | 21.4 |  |  |  |  |  |  | 
CN1Cc2ccccc2C(O)(c2ccccc2)C1 (racemic) |  |  |  |  |  |  | 6.25 |  | 1 | 17.8 | 7.18 | 3 | 8.5 | 1.5 | 6.42 | 6.73 | 7.5
CN1Cc2ccccc2[C@@](O)(c2ccccc2)C1 |  | 6.24 | 6.23 | 1 |  | 1 | 6.23 | 6.27 | 1 | 1.1 |  |  |  |  |  |  | 
